Experimental data as given in ChEMBL document CHEMBL1124879, “Inotropic "A" ring substituted sulmazole and isomazole analogues” (1990).

Key:
Cavia porcellus [1] = species on record: Cavia porcellus; experiment: In vitro concentration required to give a 50% increase in basal contractile force in an isolated paced guinea pig papillary muscle preparation at 0.2mM; i = 'inactive'; assay type: functional; settings: Muscle tissue
Summary of the method: (§1)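 Isolated guinea pig papillary muscle, loaded at 500 mg, in Krebs-Henseleit with 2.5 mM Ca2+, gassed 95% O2-5% CO2, 34 °C. Paced with 1-ms rectangular pulses at 1.5 Hz, 20% above threshold voltage. Isometric tension recorded. Preparations not contracting uniformly after 60 min were rejected. pA50 is the -log concentration giving a 50% rise in basal force. Top concentrations tested were 0.2, 1 or 5 mM.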

Cavia porcellus [2] = species on record: Cavia porcellus; experiment: In vitro concentration required to give a 50% increase in basal contractile force in an isolated paced guinea pig papillary muscle preparation; assay type: functional, Muscle tissue; summary of the method: as §1
Cavia porcellus [3] = species on record: Cavia porcellus; experiment: In vitro concentration required to give a 50% increase in basal contractile force in an isolated paced guinea pig papillary muscle preparation at 1mM; i = 'inactive'; assay type: functional; settings: Muscle tissue; summary of the method: as §1
Cavia porcellus [4] = species on record: Cavia porcellus; experiment: In vitro concentration required to give a 50% increase in basal contractile force in an isolated paced guinea pig papillary muscle preparation at 5mM; i = 'inactive'; assay type: functional; settings: Muscle tissue; summary of the method: as §1
Canis familiaris [5] = species on record: Canis familiaris; experiment: The effective dose was measured to produce the 10%increase in heart rate.; assay type: functional, Canis lupus familiaris
Summary of the method: (§2)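 Anesthetized open-chest beagle dogs, 8.5-13 kg, thiopentone induction, α-chloralose/pentobarbitone maintenance, single iv bolus at 0.1 mL/kg. Heart rate taken by tachograph. Doses (mg/kg iv) giving a 50% rise in dP/dt, a 30% fall in diastolic pressure and a 10% rise in heart rate were calculated from mean dose-response data.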

Canis familiaris [6] = species on record: Canis familiaris; experiment: The effective dose to produce the 30%decrease in diastolic blood pressure.; assay type: functional, Canis lupus familiaris, Artery; summary of the method: as §2
Canis familiaris [7] = experiment: Maximum percentage increase in heart rate produced by the compound at a dose 0.3 mg/kg; assay type: functional, Canis lupus familiaris
Summary of the method: (§3)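 Beagle dogs of either sex, 8.5-13 kg, anesthetized and open-chest. Induction with thiopentone sodium 30 mg/kg iv, then maintenance with α-chloralose 15 mg/kg plus pentobarbitone 6 mg/kg via a femoral vein cannula. Single iv bolus at 0.1 mL/kg, with vehicle bolus in every animal. Body temperature held at 37-38 °C. Maximal % change recorded for dP/dt, diastolic blood pressure and heart rate.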

Canis familiaris [8] = experiment: Maximum percentage change in dP/dt, diastolic blood pressure and heart rate produced by the compound at a dose 0.3 mg/kg; assay type: functional, Canis lupus familiaris, Artery; summary of the method: as §3
Canis familiaris [9] = species on record: Canis familiaris; experiment: The effective dose to produce a maximum increase in dP/dt diastolic blood pressure and heart rate; assay type: functional, Canis lupus familiaris, Artery; summary of the method: as §2
Canis familiaris [10] = experiment: Maximum percentage decrease in diastolic blood pressure produced by the compound at a dose 1 mg/kg; assay type: functional, Canis lupus familiaris, Artery; summary of the method: as §3
Canis familiaris [11] = experiment: Maximum percentage change in dP/dt, diastolic blood pressure and heart rate produced by the compound at a dose of 3.0 mg/kg; assay type: functional, Canis lupus familiaris, Artery; summary of the method: as §3
Canis familiaris [12] = experiment: Maximum percentage increase in heart rate produced by the compound at a dose of 3 mg/kg; assay type: functional, Canis lupus familiaris; summary of the method: as §3
Canis familiaris [13] = experiment: Maximum percentage decrease in diastolic blood pressure produced by the compound at a dose of 3.0 mg/kg; assay type: functional, Canis lupus familiaris, Artery; summary of the method: as §3
Canis familiaris [14] = experiment: Maximum percentage change in dP/dt, diastolic blood pressure and heart rate produced by the compound at a dose of a mg/kg; assay type: functional, Canis lupus familiaris, Artery; summary of the method: as §3
Canis familiaris [15] = experiment: Maximum percentage decrease in diastolic blood pressure produced by the compound at a dose 3 mg/kg; assay type: functional, Canis lupus familiaris, Artery; summary of the method: as §3
Canis familiaris [16] = species on record: Canis familiaris; experiment: The effective dose was measured to produce the 10%increase in heart rate; assay type: functional, Canis lupus familiaris; summary of the method: as §2
Canis familiaris [17] = species on record: Canis familiaris; experiment: The effective dose to produce the 30%decrease in diastolic blood pressure; assay type: functional, Canis lupus familiaris, Artery; summary of the method: as §2
Canis familiaris [18] = experiment: Maximum percentage change in dP/dt, diastolic blood pressure and heart rate produced by the compound at a dose 3.0 mg/kg; assay type: functional, Canis lupus familiaris, Artery; summary of the method: as §3

## COc1ccc(-c2nc3c(C)nccc3[nH]2)c(OC)c1
Cavia porcellus [1]
  pA50: Weak inotropic effects

## COc1ccc(-c2nc3cc(N)c[nH]c-3n2)c(OC)c1
Cavia porcellus [2]
  pA50: 4.8

## COc1cc([S+](C)[O-])ccc1-c1nc2c(OC)cncc2[nH]1 (stereo not given)
Cavia porcellus [2]
  pA50: 3

## COc1ccc(-c2nc3cc(C(C)=O)c[nH]c-3n2)c(OC)c1
Cavia porcellus [3]
  pA50: Weak inotropic effects

## COc1cc(SC)ccc1-c1nc2c(N)cncc2[nH]1
Cavia porcellus [3]
  pA50: Weak inotropic effects

## COc1c[nH]c2nc(-c3ccc([S+](C)[O-])cc3OC)nc-2c1 (stereo not given)
Cavia porcellus [2]
  pA50: 3.63

## COc1ccc(-c2nc3c(N)cncc3[nH]2)c(OC)c1
Cavia porcellus [4]
  pA50: Weak inotropic effects

## COc1cc([S+](C)[O-])ccc1-c1nc2[nH]ccc(OC)c-2n1 (stereo not given)
Cavia porcellus [2]
  pA50: 4.1

## COc1cc2[nH]c(-c3ccc([S+](C)[O-])cc3OC)nc2cn1 (stereo not given)
Cavia porcellus [2]
  pA50: 3.76

## COc1cc([S+](C)[O-])ccc1-c1nc2cnccc2[nH]1 (stereo not given) [ISOMAZOLE]
Canis familiaris [5]
  ED10 HR: 0.056 mg/kg
Canis familiaris [6]
  ED30 DBP: 0.16 mg/kg
Canis familiaris [7]
  Max increase: 15%
Canis familiaris [8]
  Max increase: 88%
Canis familiaris [9]
  ED50: 0.05 mg/kg
Canis familiaris [10]
  Max decrease: 43%
Cavia porcellus [2]
  pA50: 4.64

## COc1cc([S+](C)[O-])ccc1-c1nc2cc(C)c[nH]c-2n1 (stereo not given)
Cavia porcellus [2]
  pA50: 3.73

## COc1ccc(-c2nc3ccc[nH]c-3n2)c(OC)c1
Cavia porcellus [2]
  pA50: 5.08

## COc1ccc(-c2nc3cc[nH]cc-3n2)c(OC)c1
Cavia porcellus [2]
  pA50: 4.01

## CNc1[nH]ccc2nc(-c3ccc(OC)cc3OC)nc1-2
Cavia porcellus [3]
  pA50: Weak inotropic effects

## COc1cc([S+](C)[O-])ccc1-c1nc2cc(N)c[nH]c-2n1 (stereo not given)
Canis familiaris [5]
  ED10 HR: 1.41 mg/kg
Canis familiaris [6]
  ED30 DBP: > 3 mg/kg
Canis familiaris [11]
  Max increase: 87%
Canis familiaris [12]
  Max increase: 15%
Canis familiaris [9]
  ED50: 0.5 mg/kg
Canis familiaris [13]
  Max decrease: 25%
Cavia porcellus [2]
  pA50: 4.01

## COc1cc([S+](C)[O-])ccc1-c1nc2c(N)cncc2[nH]1 (stereo not given)
Cavia porcellus [2]
  pA50: 3.72

## COc1cc([S+](C)[O-])ccc1-c1nc2c(OC)nccc2[nH]1 (stereo not given)
Canis familiaris [5]
  ED10 HR: 0.28 mg/kg
Canis familiaris [6]
  ED30 DBP: 0.2 mg/kg
Canis familiaris [14]
  Max increase: 125%
Canis familiaris [7]
  Max increase: 10%
Canis familiaris [9]
  ED50: 0.13 mg/kg
Canis familiaris [15]
  Max decrease: 70%
Cavia porcellus [2]
  pA50: 3.91

## COc1cc([S+](C)[O-])ccc1-c1nc2cc(Cl)c[nH]c-2n1 (stereo not given)
Cavia porcellus [2]
  pA50: 3.61

## COc1cc([S+](C)[O-])ccc1-c1nc2cc(O)c[nH]c-2n1 (stereo not given)
Cavia porcellus [2]
  pA50: 3.75

## COc1ccc2[nH]c(-c3ccc([S+](C)[O-])cc3OC)nc2n1 (stereo not given)
Cavia porcellus [2]
  pA50: 3

## COc1cc([S+](C)[O-])ccc1-c1nc2cccnc2[nH]1 (stereo not given) [SULMAZOLE]
Canis familiaris [16]
  ED10 HR: 0.5 mg/kg
Canis familiaris [17]
  ED30 DBP: 1 mg/kg
Canis familiaris [12]
  Max increase: 20%
Canis familiaris [18]
  Max increase: 73%
Canis familiaris [9]
  ED50: 0.8 mg/kg
Canis familiaris [13]
  Max decrease: 36%
Cavia porcellus [2]
  pA50: 4.7
